Data set [1] is described as follows: Selectivity index, ratio of cytotoxicity against pig LLC-PK1 cells to IC50 for Cryptococcus neoformans ATCC 90113. It is filed as toxicity, cell-based. Conditions: read-out: Selectivity Index.
Data set [2] is described as follows: Selectivity index, ratio of cytotoxicity against african green monkey Vero cells to IC50 for Cryptococcus neoformans ATCC 90113. It is filed as toxicity, cell-based. Conditions: read-out: Selectivity Index.
Data set [3] is described as follows: Selectivity index, ratio of cytotoxicity against human SKOV3 cells to IC50 for Cryptococcus neoformans ATCC 90113. It is filed as toxicity, cell-based, SK-OV-3. Conditions: read-out: Selectivity Index.
Data set [4] in a line: Selectivity index, ratio of cytotoxicity against human BT549 cells to IC50 for Cryptococcus neoformans ATCC 90113. It is filed as toxicity, cell-based, BT-549. Conditions: read-out: Selectivity Index.
Data set [5] is described as follows: Selectivity index, ratio of cytotoxicity against human KB cells to IC50 for Cryptococcus neoformans ATCC 90113. The format is toxicity, cell-based. Conditions: read-out: Selectivity Index.
The nature of data set [6]: Selectivity index, ratio of cytotoxicity against human SK-MEL cells to IC50 for Cryptococcus neoformans ATCC 90113. The format is toxicity, cell-based. Conditions: read-out: Selectivity Index.
In data set [7] the test system is LLC-PK1. The experiment in a line: Cytotoxicity against pig LLC-PK1 cells assessed as cell viability after 48 hrs by neutral red uptake assay. The format is cell-based, Sus scrofa. Conditions: llc-pk1, 48 h. An outline of the steps:
(§1)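 Neutral red uptake assay on human cancer lines (SK-MEL, KB, BT-549, SK-OV-3) and noncancerous mammalian cells (VERO, LLC-PK1). Highest tested concentration was 10 µg/mL.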

The subject of data set [8] is Vero. Briefly: Cytotoxicity against african green monkey Vero cells assessed as cell viability after 48 hrs by neutral red uptake assay. Conditions: chlorocebus sabaeus. The format is cell-based. The method in brief: as §1
For data set [9], the system named is SK-OV-3. Briefly: Cytotoxicity against human SKOV3 cells assessed as cell viability after 48 hrs by neutral red uptake assay. It is filed as cell-based. Conditions: sk-ov-3, 48 h. The method in brief: as §1
For data set [10], the system named is KB. Briefly: Cytotoxicity against human KB cells assessed as cell viability after 48 hrs by neutral red uptake assay. It is filed as cell-based. An outline of the steps:
as §1

Data set [11] deals with BT-549. The experiment in a line: Cytotoxicity against human BT549 cells assessed as cell viability after 48 hrs by neutral red uptake assay. It is filed as cell-based. Conditions: bt-549, 48 h. The method in brief: as §1
Data set [12] deals with SK-MEL. Briefly: Cytotoxicity against human SK-MEL cells assessed as cell viability after 48 hrs by neutral red uptake assay. The format is cell-based. An outline of the steps:
as §1

For data set [13], the system named is Escherichia coli. The experiment in a line: Antibacterial activity against Escherichia coli ATCC 35218 assessed as growth inhibition after 16-20 hrs by CLSI method. It is filed as functional, organism-based.
Data set [14] relates to Aspergillus fumigatus. The experiment in a line: Antifungal activity against Aspergillus fumigatus assessed as growth inhibition. The format is functional, organism-based.
The test system of data set [15] is Pichia kudriavzevii. Briefly: Antifungal activity against Candida krusei assessed as growth inhibition. The format is functional, organism-based.
Data set [16] relates to Nakaseomyces glabratus. The experiment in a line: Antifungal activity against Candida glabrata assessed as growth inhibition. It is filed as functional, organism-based.
For data set [17], the system named is Candida albicans. Briefly: Antifungal activity against Candida albicans assessed as growth inhibition. It is filed as functional, organism-based.
In data set [18] the test system is Cryptococcus neoformans. The experiment in a line: Antifungal activity against Cryptococcus neoformans ATCC 90113 assessed as growth inhibition after 70-74 hrs by CLSI method. It is filed as functional, organism-based. Conditions: Cryptococcus neoformans, ATCC 90113; for IC50: read-out: IC50.

Values after ≈ are worked out from the molar mass of the structure shown. Active and inactive are the calls of the source.

Consider `Cc1ccc(-c2nc(C[C@H](NC(=O)[C@@H](N)Cc3c[nH]c4ccccc34)C(=O)NCc3ccccc3)c[nH]2)cc1`, for which the selectivity ratio in data set [1], in data set [2], in data set [3], in data set [4], in data set [5] and in data set [6] was greater than 1.3 each time. In addition, the Activity in [7], in [8], in data set [9], in data set [10], in data set [11] and in data set [12] was greater than 10 µg/mL in each case. The “growth inhibition (GI)” value in data set [13], in data set [14], in [15], in data set [16] and in [17] was “inactive” in each case. The MIC (as a rule, the least concentration at which growth counts as inhibited) in [18] came to 20 µg/mL (≈ 38.4 µM). The IC50 (in general, the point on the concentration scale where inhibition reaches its midpoint) in [18] worked out at 7.84 µg/mL (≈ 15.1 µM).

For the compound `CC(C)(C)OC(=O)N[C@@H](Cc1c[nH]c(-c2ccccc2)n1)C(=O)N[C@@H](CCCNC(=N)N)C(=O)NCc1ccccc1`, the selectivity ratio in data set [1], in data set [2], in [3], in [4], in data set [5] and in data set [6] was greater than 3.9 throughout. Also, the Activity in [7], in [8], in data set [9], in [10], in [11] and in data set [12] was greater than 10 µg/mL in each case. Moreover, the “growth inhibition (GI)” value in data set [13], in data set [14], in data set [15], in data set [16] and in data set [17] was “inactive” each time. Also, in data set [18], the MFC (usually the smallest concentration meeting the test's criterion for killing the fungus) came out at 5 µg/mL (≈ 8.67 µM). Besides, in data set [18], the MIC was 5 µg/mL (≈ 8.67 µM). In data set [18], the concentration for half-maximal inhibition (IC50) was determined as 2.56 µg/mL (≈ 4.44 µM).

For `COC(=O)[C@H](Cc1c[nH]c(-c2ccc(-c3ccccc3)cc2)n1)NC(=O)[C@@H](N)Cc1c[nH]c2ccccc12`, the selectivity ratio in data set [1], in [2], in data set [3], in [4], in data set [5] and in data set [6] was greater than 2.6 throughout. Further, the Activity in data set [7], in [8], in data set [9], in [10], in data set [11] and in data set [12] was greater than 10 µg/mL throughout. The “growth inhibition (GI)” value in data set [13], in data set [14], in data set [15], in [16] and in data set [17] was “inactive” each time. Moreover, in data set [18], the MFC turned out to be 20 µg/mL (≈ 39.4 µM). In addition, the MIC in [18] worked out at 10 µg/mL (≈ 19.7 µM). The IC50 in data set [18] was 3.82 µg/mL (≈ 7.53 µM).

With `N=C(N)NCCC[C@H](NC(=O)[C@@H](N)Cc1c[nH]c(-c2cccc3ccccc23)n1)C(=O)NCc1ccccc1`, the selectivity ratio in [1], in data set [2], in data set [3], in data set [4], in data set [5] and in data set [6] was greater than 16.1 each time. The Activity in [7], in [8], in data set [9], in data set [10], in [11] and in data set [12] was greater than 10 µg/mL throughout. The “growth inhibition (GI)” value in [13], in data set [14], in data set [15], in data set [16] and in [17] was “inactive” each time. Also, the MFC in data set [18] came to 1.25 µg/mL (≈ 2.37 µM). Further, the MIC in data set [18] came out at 1.25 µg/mL (≈ 2.37 µM). In addition, the IC50 in data set [18] came to 0.62 µg/mL (≈ 1.18 µM).

Turning to `Cc1ccc(-c2nc(C[C@H](N)C(=O)N[C@@H](CCCNC(=N)N)C(=O)NCc3ccccc3)c[nH]2)cc1`, the selectivity ratio in [1], in data set [2], in data set [3], in data set [4], in [5] and in data set [6] was greater than 4.7 throughout. The Activity in data set [7], in data set [8], in data set [9], in [10], in data set [11] and in data set [12] was greater than 10 µg/mL throughout. The “growth inhibition (GI)” value in [13], in data set [14], in data set [15], in [16] and in data set [17] was “inactive” in each case. Further, in data set [18], the MFC amounted to 2.5 µg/mL (≈ 5.1 µM). Further, in data set [18], the MIC worked out at 2.5 µg/mL (≈ 5.1 µM). The IC50 in [18] came to 2.11 µg/mL (≈ 4.3 µM).

For `Cc1ccc(-c2nc(C[C@H](NC(=O)OC(C)(C)C)C(=O)N[C@@H](CCCNC(=N)N)C(=O)NCc3ccccc3)c[nH]2)cc1`, the selectivity ratio in data set [1], in data set [2], in data set [3], in data set [4], in data set [5] and in [6] was greater than 1.7 each time. The Activity in data set [7], in data set [8], in [9], in [10], in data set [11] and in data set [12] was greater than 10 µg/mL each time. For the same compound, the “growth inhibition (GI)” value in [13], in [14], in [15], in [16] and in data set [17] was “inactive” in each case. Moreover, in data set [18], the MFC was found to be 10 µg/mL (≈ 16.9 µM). The MIC in data set [18] was 10 µg/mL (≈ 16.9 µM). Besides, in data set [18], the IC50 worked out at 6.04 µg/mL (≈ 10.2 µM).

`COC(=O)[C@H](Cc1c[nH]c(-c2ccccc2)n1)NC(=O)[C@@H](N)Cc1c[nH]c2ccccc12`: the selectivity ratio in data set [1], in data set [2], in data set [3], in data set [4], in [5] and in [6] was greater than 1.3 in each case. For the same compound, the Activity in data set [7], in [8], in [9], in data set [10], in data set [11] and in data set [12] was greater than 10 µg/mL each time. Also, the “growth inhibition (GI)” value in [13], in data set [14], in data set [15], in [16] and in data set [17] was “inactive” throughout. The MFC in data set [18] turned out to be 20 µg/mL (≈ 46.4 µM). Moreover, in [18], the MIC was found to be 20 µg/mL (≈ 46.4 µM). In data set [18], the IC50 is 7.97 µg/mL (≈ 18.5 µM).

On to `COC(=O)[C@H](CCCNC(=N)N)NC(=O)[C@H](Cc1c[nH]c(-c2ccc(-c3ccccc3)cc2)n1)NC(=O)OC(C)(C)C`, for which the selectivity ratio in data set [1], in [2], in data set [3], in data set [4], in data set [5] and in [6] was greater than 2 in each case. The Activity in [7], in data set [8], in data set [9], in data set [10], in [11] and in data set [12] was greater than 10 µg/mL throughout. Also, the “growth inhibition (GI)” value in data set [13], in data set [14], in data set [15], in [16] and in data set [17] was “inactive” in each case. Further, the MFC in data set [18] was 10 µg/mL (≈ 17.3 µM). For the same compound, the minimum inhibitory concentration (MIC) in [18] was found to be 10 µg/mL (≈ 17.3 µM). Besides, the IC50 in [18] stood at 4.91 µg/mL (≈ 8.5 µM).

For the origin of these results see ChEMBL document CHEMBL3132745, “Synthesis and Antimicrobial Activities of His(2-aryl)-Arg and Trp-His(2-aryl) Classes of Dipeptidomimetics” (Medchemcomm, 2014).
